The results in this text go back to ChEMBL document CHEMBL3774321, “Systematic diversification of benzylidene heterocycles yields novel inhibitor scaffolds selective for Dyrk1A, Clk1 and CK2” (Eur J Med Chem, 2016).

Data set [1] addresses T1, Myosin light chain kinase 2, skeletal/cardiac muscle (Homo sapiens, UniProt Q9H1R3). Description: Inhibition of full length recombinant human N-terminal GST-tagged MLCK expressed in baculovirus expression system at 1 uM by lantha screen kinase binding assay relative to control. Summed up:
(§1)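 Binding-displacement format: the compound competes with an Alexa Fluor-conjugated tracer for binding to the kinase ATP site, rather than a peptide phosphorylation read-out.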

Data set [2] has as its target T2, Epidermal growth factor receptor (Homo sapiens, UniProt P00533). Description: Inhibition of recombinant human GST-tagged EGFR expressed in baculovirus expression system at 1 uM by lantha screen kinase binding assay relative to control. In outline: as §1
Data set [3] has as its target Activin receptor type-1 (Homo sapiens) (UniProt Q04771). As to the kind of experiment: Inhibition of recombinant human GST-tagged ACVR1 expressed in baculovirus expression system at 1 uM by lantha screen kinase binding assay relative to control. In outline: as §1
Data set [4] deals with Mitogen-activated protein kinase kinase kinase 9 (Homo sapiens) (UniProt P80192). Description: Inhibition of recombinant human GST-tagged MAP3K9 expressed in baculovirus expression system at 1 uM by lantha screen kinase binding assay relative to control. Summed up:
as §1

The target in data set [5] is Serine/threonine-protein kinase 26 (Homo sapiens) (UniProt Q9P289). Description: Inhibition of full length recombinant human GST-tagged MST4 expressed in baculovirus expression system at 1 uM by lantha screen kinase binding assay relative to control.
For data set [6], the target named is Mitogen-activated protein kinase 8 (Homo sapiens) (UniProt P45983). Description: Inhibition of full length recombinant human His-tagged MAPK8 expressed in baculovirus expression system at 1 uM by lantha screen kinase binding assay relative to control. In outline:
as §1

Data set [7] deals with BDNF/NT-3 growth factors receptor (Homo sapiens) (UniProt Q16620). Description: Inhibition of recombinant human His-tagged NTRK2 expressed in baculovirus expression system at 1 uM by lantha screen kinase binding assay relative to control. In outline:
as §1

In data set [8] the target is Glycogen synthase kinase-3 beta (Homo sapiens) (UniProt P49841). As to the kind of experiment: Inhibition of full length recombinant human His-tagged GSK3beta expressed in baculovirus expression system at 1 uM by lantha screen kinase binding assay relative to control. Summed up:
as §1

Data set [9] deals with Serine/threonine-protein kinase pim-2 (Homo sapiens) (UniProt Q9P1W9). As to the kind of experiment: Inhibition of full length recombinant human GST-tagged PIM2 expressed in baculovirus expression system at 1 uM by lantha screen kinase binding assay relative to control.
Serine/threonine-protein kinase pim-2 (Homo sapiens), sequence (Q9P1W9 whole entry, looked up): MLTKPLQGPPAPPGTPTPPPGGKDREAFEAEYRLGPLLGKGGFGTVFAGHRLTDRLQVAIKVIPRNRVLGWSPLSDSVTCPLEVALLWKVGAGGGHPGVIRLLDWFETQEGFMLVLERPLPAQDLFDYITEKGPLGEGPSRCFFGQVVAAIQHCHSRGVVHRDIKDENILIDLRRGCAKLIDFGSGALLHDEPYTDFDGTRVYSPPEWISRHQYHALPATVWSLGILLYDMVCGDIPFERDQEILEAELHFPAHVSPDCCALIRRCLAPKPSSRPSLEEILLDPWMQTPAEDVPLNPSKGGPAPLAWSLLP
The target of data set [10] is T3, Dual specificity protein kinase CLK3 (Homo sapiens, UniProt P49761). As to the kind of experiment: Inhibition of recombinant human GST-tagged CLK3 expressed in baculovirus expression system at 1 uM by lantha screen kinase binding assay relative to control. Summed up: as §1
T3 sequence (P49761 whole entry, looked up): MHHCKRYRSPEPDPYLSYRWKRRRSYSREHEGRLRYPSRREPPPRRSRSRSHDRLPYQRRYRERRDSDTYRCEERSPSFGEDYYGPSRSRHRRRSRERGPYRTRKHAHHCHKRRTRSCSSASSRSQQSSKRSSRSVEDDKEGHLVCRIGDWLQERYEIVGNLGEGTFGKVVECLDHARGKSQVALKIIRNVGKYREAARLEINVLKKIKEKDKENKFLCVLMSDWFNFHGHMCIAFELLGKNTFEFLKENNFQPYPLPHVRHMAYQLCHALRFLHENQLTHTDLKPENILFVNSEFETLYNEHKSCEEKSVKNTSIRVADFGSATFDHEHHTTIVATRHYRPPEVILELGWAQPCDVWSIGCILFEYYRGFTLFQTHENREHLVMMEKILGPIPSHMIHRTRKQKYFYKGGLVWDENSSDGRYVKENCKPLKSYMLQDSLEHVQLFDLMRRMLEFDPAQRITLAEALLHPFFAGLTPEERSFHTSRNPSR
Data set [11] has as its target Dual specificity tyrosine-phosphorylation-regulated kinase 3 (Homo sapiens) (UniProt O43781). Description: Inhibition of full length recombinant human GST-tagged DYRK3 expressed in baculovirus expression system at 1 uM by lantha screen kinase binding assay relative to control.
In data set [12] the target is T1, Myosin light chain kinase 2, skeletal/cardiac muscle. As to the kind of experiment: Inhibition of full length recombinant human N-terminal GST-tagged skeletal MYLK2 expressed in baculovirus expression system at 1 uM by lantha screen kinase binding assay relative to control. Summed up:
as §1

Data set [13] has as its target Serine/threonine-protein kinase pim-1 (Homo sapiens, UniProt P11309). Description: Inhibition of PIM1 (unknown origin) at 1 uM relative to control. Summed up: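 Single-point screen at 1 μM compound. Percent inhibition is the mean of two separate measurements, each run in duplicate.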
The target of data set [14] is Homeodomain-interacting protein kinase 1 (Homo sapiens) (UniProt Q86Z02). Description: Inhibition of recombinant human N-terminal GST-tagged HIPK1 expressed in baculovirus expression system at 1 uM by lantha screen kinase binding assay relative to control. In outline:
as §1

Data set [15] concerns the target Serine/threonine-protein kinase 17A (Homo sapiens) (UniProt Q9UEE5). Description: Inhibition of STK17A (unknown origin) at 1 uM relative to control.
Data set [16] addresses Mitogen-activated protein kinase 8 (Homo sapiens) (UniProt P45983). As to the kind of experiment: Inhibition of full length recombinant human His-tagged MAPK8 expressed in baculovirus expression system at 5 uM by lantha screen kinase binding assay relative to control. Summed up:
as §1

For data set [17], the target named is Cyclin-dependent kinase 5/CDK5 activator 1 (Homo sapiens) (UniProt Q00535+Q15078). As to the kind of experiment: Inhibition of full length recombinant human GST-tagged, His-tagged CDK5/p25 expressed in baculovirus expression system at 5 uM by lantha screen kinase binding assay.
The target of data set [18] is Dual specificity protein kinase CLK4 (Homo sapiens, UniProt Q9HAZ1). The following applies: 5 uM.
The target in data set [19] is Glycogen synthase kinase-3 beta (Homo sapiens) (UniProt P49841). As to the kind of experiment: Inhibition of full length recombinant human His-tagged GSK3beta expressed in baculovirus expression system at 5 uM by lantha screen kinase binding assay relative to control. In outline:
as §1

In data set [20] the target is T3, Dual specificity protein kinase CLK3. As to the kind of experiment: Inhibition of recombinant human GST-tagged CLK3 expressed in baculovirus expression system at 5 uM by lantha screen kinase binding assay relative to control. In outline: as §1
Data set [21] addresses Dual specificity protein kinase CLK2 (Homo sapiens) (UniProt P49760). As to the kind of experiment: Inhibition of recombinant human GST-tagged CLK2 expressed in baculovirus expression system at 5 uM by lantha screen kinase binding assay relative to control. Summed up: as §1
In data set [22] the target is Serine/threonine-protein kinase pim-2 (Homo sapiens) (UniProt Q9P1W9). As to the kind of experiment: Inhibition of full length recombinant human GST-tagged PIM2 expressed in baculovirus expression system at 5 uM by lantha screen kinase binding assay relative to control.
In data set [23] the target is Serine/threonine-protein kinase D2 (Homo sapiens) (UniProt Q9BZL6). As to the kind of experiment: Inhibition of full length recombinant human GST-tagged PRKD2 expressed in baculovirus expression system at 5 uM by lantha screen kinase binding assay relative to control.
Data set [24] addresses Myosin light chain kinase, smooth muscle (Homo sapiens) (UniProt Q15746). As to the kind of experiment: Inhibition of recombinant human GST-tagged MYLK expressed in baculovirus expression system at 5 uM by lantha screen kinase binding assay relative to control. Summed up: as §1
Data set [25] deals with Mitogen-activated protein kinase 14 (Homo sapiens) (UniProt Q16539). Description: Inhibition of full length recombinant human GST-tagged MAPK14 expressed in Escherichia coli at 5 uM by lantha screen kinase binding assay relative to control.
Data set [26] addresses T2, Epidermal growth factor receptor. Description: Inhibition of recombinant human GST-tagged EGFR expressed in baculovirus expression system at 5 uM by lantha screen kinase binding assay relative to control. In outline: as §1
Data set [27] concerns the target Casein kinase I isoform delta (Homo sapiens) (UniProt P48730). Description: Inhibition of full length recombinant human GST-tagged CSNK1D expressed in baculovirus expression system at 5 uM by lantha screen kinase binding assay relative to control.
Data set [28] has as its target T1, Myosin light chain kinase 2, skeletal/cardiac muscle. Description: Inhibition of full length recombinant human N-terminal GST-tagged MLCK expressed in baculovirus expression system at 5 uM by lantha screen kinase binding assay relative to control. Summed up:
as §1

Another data set concerns Plasma. Description: Metabolic stability in rat plasma assessed as drug degradation at 1 uM after 120 mins by LC-MS/MS analysis. The data set is classed as ADME, cell-free. The following applies: 2 h. Summed up: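 Compound (1 µM) in pooled heparinised rat plasma at 37 °C, sampled at 0, 5, 15, 30, 60 and 120 min. Reaction stopped with 5 volumes of cold acetonitrile containing internal standard. Remaining compound was measured by LC-MS/MS; means of two experiments.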

Each structure is given as a SMILES string. Active and inactive are the calls of the source. No cut-off for these calls is given here.

T1 sequence (Q9H1R3 whole entry): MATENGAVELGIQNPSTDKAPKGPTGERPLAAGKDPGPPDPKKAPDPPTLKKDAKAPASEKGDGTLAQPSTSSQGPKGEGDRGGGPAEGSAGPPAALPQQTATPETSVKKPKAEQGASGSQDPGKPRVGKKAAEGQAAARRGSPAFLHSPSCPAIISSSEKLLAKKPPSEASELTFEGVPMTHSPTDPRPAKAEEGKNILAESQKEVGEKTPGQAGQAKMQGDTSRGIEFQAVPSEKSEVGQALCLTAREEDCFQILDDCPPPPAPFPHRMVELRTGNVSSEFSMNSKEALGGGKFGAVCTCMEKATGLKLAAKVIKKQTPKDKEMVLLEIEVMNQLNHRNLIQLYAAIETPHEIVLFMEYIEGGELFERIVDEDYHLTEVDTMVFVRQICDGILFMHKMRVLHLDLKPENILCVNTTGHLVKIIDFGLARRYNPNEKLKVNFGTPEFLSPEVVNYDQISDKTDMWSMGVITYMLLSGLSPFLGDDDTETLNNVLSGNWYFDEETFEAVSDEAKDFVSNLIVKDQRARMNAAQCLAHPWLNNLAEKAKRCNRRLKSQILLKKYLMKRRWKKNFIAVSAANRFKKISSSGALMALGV
T2 sequence (P00533 whole entry): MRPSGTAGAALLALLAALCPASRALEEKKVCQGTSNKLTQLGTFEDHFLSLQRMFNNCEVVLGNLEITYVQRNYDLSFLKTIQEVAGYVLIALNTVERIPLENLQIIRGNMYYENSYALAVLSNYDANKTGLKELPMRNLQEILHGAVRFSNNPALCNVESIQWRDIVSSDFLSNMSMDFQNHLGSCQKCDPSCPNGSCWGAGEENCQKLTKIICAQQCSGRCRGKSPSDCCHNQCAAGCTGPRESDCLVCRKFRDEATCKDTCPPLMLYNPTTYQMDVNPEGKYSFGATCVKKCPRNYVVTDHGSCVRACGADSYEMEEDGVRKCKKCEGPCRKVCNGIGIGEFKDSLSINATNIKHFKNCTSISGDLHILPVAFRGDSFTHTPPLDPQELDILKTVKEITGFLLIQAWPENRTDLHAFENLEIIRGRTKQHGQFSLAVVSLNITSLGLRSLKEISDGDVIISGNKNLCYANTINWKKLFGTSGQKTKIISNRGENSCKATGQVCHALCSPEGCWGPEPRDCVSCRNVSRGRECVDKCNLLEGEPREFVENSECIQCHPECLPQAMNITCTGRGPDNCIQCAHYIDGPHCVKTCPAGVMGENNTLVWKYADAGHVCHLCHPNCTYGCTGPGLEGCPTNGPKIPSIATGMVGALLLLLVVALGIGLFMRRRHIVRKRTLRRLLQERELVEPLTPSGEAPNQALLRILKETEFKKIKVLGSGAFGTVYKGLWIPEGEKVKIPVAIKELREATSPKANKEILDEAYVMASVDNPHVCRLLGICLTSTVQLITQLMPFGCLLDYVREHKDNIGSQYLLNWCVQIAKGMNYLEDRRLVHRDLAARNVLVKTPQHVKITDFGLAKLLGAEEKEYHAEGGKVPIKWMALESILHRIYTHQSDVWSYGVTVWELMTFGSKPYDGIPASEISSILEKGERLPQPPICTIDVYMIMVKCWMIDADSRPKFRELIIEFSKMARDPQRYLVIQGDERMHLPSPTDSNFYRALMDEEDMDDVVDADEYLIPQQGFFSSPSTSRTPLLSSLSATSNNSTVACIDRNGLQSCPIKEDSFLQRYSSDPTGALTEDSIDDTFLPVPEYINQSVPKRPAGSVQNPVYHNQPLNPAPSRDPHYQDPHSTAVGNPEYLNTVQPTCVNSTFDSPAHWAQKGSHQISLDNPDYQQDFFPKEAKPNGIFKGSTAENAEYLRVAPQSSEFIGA
Glycogen synthase kinase-3 beta (Homo sapiens), sequence (P49841 whole entry, looked up): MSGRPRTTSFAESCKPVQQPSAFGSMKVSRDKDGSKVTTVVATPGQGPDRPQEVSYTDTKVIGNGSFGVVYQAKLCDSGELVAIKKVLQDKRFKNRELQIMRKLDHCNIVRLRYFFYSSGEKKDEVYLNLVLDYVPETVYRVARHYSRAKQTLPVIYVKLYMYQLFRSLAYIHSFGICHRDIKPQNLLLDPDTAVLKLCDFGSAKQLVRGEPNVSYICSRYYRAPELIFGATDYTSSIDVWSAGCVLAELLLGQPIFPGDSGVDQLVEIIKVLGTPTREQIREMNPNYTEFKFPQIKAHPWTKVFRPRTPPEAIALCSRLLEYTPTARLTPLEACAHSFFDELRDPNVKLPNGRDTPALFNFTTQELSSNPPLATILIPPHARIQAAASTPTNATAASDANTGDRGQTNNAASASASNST
Mitogen-activated protein kinase 8 (Homo sapiens), sequence (P45983 whole entry): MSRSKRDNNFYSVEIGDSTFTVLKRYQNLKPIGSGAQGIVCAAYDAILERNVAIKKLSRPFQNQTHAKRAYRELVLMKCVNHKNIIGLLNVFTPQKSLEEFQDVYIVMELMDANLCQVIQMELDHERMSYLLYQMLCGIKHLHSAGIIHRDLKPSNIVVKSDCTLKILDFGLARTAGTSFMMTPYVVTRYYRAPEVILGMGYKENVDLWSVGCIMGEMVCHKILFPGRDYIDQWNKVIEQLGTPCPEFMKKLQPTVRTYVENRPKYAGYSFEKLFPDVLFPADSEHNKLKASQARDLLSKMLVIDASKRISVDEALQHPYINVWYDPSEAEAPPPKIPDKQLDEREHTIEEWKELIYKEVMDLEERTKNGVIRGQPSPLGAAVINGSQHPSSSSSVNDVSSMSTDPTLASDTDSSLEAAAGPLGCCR
Homeodomain-interacting protein kinase 1 (Homo sapiens), sequence (Q86Z02 whole entry, looked up): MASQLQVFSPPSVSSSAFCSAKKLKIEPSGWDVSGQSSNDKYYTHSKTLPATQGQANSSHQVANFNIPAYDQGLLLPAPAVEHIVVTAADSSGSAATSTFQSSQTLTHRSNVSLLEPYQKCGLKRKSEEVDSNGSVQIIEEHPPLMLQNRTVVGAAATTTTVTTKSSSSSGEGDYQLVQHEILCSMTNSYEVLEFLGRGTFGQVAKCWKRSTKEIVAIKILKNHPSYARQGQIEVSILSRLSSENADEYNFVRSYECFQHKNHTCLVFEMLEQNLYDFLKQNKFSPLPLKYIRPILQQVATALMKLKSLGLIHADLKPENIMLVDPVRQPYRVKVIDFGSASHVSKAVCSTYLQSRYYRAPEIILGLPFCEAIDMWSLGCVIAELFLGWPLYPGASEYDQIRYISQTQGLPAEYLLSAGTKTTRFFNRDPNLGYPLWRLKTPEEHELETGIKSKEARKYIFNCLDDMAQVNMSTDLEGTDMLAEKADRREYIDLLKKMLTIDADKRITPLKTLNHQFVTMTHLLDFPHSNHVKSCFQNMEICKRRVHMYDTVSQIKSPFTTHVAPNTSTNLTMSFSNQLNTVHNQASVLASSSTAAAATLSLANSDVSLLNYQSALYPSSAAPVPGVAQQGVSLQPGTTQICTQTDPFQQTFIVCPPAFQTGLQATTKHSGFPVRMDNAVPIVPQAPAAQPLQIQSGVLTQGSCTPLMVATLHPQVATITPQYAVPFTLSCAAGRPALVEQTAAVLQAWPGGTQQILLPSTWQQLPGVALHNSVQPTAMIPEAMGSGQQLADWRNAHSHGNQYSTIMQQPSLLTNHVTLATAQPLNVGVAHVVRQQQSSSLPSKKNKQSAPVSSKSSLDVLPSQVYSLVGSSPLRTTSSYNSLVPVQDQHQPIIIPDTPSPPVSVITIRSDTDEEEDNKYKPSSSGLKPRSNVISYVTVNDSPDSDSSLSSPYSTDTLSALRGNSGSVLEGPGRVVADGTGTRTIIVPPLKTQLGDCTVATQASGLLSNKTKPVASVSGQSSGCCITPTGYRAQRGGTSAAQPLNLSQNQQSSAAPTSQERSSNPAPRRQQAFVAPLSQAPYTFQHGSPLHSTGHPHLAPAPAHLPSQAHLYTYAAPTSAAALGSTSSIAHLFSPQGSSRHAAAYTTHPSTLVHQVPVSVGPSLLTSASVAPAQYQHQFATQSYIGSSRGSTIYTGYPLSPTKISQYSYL
Serine/threonine-protein kinase pim-1, sequence (P11309 whole entry, looked up): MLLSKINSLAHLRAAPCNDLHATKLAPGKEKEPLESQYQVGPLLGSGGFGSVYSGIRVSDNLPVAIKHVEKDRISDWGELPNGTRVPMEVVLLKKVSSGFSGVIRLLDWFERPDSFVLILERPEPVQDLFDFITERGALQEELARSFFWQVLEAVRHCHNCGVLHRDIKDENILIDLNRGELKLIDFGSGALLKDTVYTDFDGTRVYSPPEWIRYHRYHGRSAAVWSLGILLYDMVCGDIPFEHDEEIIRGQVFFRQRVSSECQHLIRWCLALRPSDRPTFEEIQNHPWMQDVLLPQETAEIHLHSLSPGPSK

The term inhibition denotes how much of the control response was suppressed. Regarding `O=C1NC(=S)S/C1=C\c1ccc2ncccc2c1`, the inhibition in data set [1] came out at 89%; in data set [3] it was 37%; in data set [4], 2%; in data set [6], 7%; in data set [7], 3%; in data set [8], 10%. Moreover, the inhibition in data set [9] is 31%; in data set [10], 95%; in [11], 84%; in data set [12] it was 35%; in data set [13], 89%; in data set [14] it was 33%. Also, the inhibition in data set [15] came out at 97%. Also, the inhibition entry in data set [2] and in data set [5] was “inactive” each time.
Take `O=C1NC(=S)S/C1=C\c1ccc2ncsc2c1`: the inhibition in data set [16] is 14%; in data set [18], 98%; in data set [19], 8%; in data set [20] it was 44%; in [21], 65%; in [28], 12%. Also, the inhibition result in [17], in data set [22], in data set [23], in data set [24], in [25] and in [26] was “inactive” throughout. Also, in data set [27], the inhibition result is “inactive”.
Consider `CC1C/C(=C\c2ccc3c(c2)CCO3)C(=O)O1` (centres undefined), for which the Stability result in the data set on Plasma is “Stable”.
